Experimental data: ChEMBL document CHEMBL1153250, “Discovery and SAR of novel, potent and selective hexahydrobenzonaphthyridinone inhibitors of poly(ADP-ribose)polymerase-1 (PARP-1)” (Bioorg Med Chem Lett, 2010)
The source made the active and inactive calls. The rule behind the calls is not given here.

How the values were obtained:
[1] = target: T1, Poly [ADP-ribose] polymerase 1 (Homo sapiens, UniProt P09874); test: Inhibition of PARP1 in human HeLa cells assessed as inhibition of hydrogen peroxide-induced poly(ADP-ribosyl)ation; format: cell-based
[2] = target: T1, Poly [ADP-ribose] polymerase 1; test: Inhibition of human PARP1 by scintillation proximity assay
[3] = Inhibition of Tankyrase at 1 uM
[4] = target: T2, Protein mono-ADP-ribosyltransferase PARP3 (Homo sapiens, UniProt Q9Y6F1); test: Inhibition of PARP3
T2 sequence (Q9Y6F1 whole entry): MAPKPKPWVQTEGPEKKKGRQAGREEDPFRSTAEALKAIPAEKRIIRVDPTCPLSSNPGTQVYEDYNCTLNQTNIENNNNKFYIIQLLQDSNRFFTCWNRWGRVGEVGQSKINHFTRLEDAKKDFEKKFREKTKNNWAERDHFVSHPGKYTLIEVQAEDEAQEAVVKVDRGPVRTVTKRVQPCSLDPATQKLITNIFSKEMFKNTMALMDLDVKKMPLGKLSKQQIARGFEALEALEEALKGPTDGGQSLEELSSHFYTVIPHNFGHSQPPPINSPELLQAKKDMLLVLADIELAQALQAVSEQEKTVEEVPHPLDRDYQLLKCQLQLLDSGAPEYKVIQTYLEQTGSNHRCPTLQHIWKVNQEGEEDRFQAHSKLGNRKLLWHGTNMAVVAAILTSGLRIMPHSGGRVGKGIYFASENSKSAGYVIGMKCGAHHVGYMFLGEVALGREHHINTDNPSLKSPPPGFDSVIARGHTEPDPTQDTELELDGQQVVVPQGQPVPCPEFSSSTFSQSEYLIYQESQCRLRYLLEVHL

[5] = target: Voltage-gated inwardly rectifying potassium channel KCNH2 (Homo sapiens, UniProt Q12809); test: Binding affinity to potassium channel IKr at 10 uM
[6] = system: Rattus norvegicus; test: Volume of distribution in rat at 3 mg/kg, iv and po; format: ADME, organism-based; parameters: dose 3 mg/kg, route oral; details: in vivo
Outline: (§1)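 Rats received the compound both intravenously and orally, each at 3 mg/kg. Reported PK parameters are half-life (h), volume of distribution (L/kg), clearance (ml/min/kg), oral bioavailability (%F) and oral AUC (μM h).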

[7] = Half life in rat at 3 mg/kg, iv and po; format: ADME, organism-based; parameters: dose 3 mg/kg, route oral; details: in vivo; outline: as §1
[8] = Oral bioavailability in rat at 3 mg/kg; format: ADME, organism-based; details: in vivo; outline: as §1
[9] = target: Protein mono-ADP-ribosyltransferase PARP4 (Homo sapiens, UniProt Q9UKK3); test: Inhibition of VPARP
[10] = target: T3, Poly [ADP-ribose] polymerase tankyrase-1 (Homo sapiens, UniProt O95271); test: Inhibition of Tankyrase 1
T3 sequence (O95271 whole entry): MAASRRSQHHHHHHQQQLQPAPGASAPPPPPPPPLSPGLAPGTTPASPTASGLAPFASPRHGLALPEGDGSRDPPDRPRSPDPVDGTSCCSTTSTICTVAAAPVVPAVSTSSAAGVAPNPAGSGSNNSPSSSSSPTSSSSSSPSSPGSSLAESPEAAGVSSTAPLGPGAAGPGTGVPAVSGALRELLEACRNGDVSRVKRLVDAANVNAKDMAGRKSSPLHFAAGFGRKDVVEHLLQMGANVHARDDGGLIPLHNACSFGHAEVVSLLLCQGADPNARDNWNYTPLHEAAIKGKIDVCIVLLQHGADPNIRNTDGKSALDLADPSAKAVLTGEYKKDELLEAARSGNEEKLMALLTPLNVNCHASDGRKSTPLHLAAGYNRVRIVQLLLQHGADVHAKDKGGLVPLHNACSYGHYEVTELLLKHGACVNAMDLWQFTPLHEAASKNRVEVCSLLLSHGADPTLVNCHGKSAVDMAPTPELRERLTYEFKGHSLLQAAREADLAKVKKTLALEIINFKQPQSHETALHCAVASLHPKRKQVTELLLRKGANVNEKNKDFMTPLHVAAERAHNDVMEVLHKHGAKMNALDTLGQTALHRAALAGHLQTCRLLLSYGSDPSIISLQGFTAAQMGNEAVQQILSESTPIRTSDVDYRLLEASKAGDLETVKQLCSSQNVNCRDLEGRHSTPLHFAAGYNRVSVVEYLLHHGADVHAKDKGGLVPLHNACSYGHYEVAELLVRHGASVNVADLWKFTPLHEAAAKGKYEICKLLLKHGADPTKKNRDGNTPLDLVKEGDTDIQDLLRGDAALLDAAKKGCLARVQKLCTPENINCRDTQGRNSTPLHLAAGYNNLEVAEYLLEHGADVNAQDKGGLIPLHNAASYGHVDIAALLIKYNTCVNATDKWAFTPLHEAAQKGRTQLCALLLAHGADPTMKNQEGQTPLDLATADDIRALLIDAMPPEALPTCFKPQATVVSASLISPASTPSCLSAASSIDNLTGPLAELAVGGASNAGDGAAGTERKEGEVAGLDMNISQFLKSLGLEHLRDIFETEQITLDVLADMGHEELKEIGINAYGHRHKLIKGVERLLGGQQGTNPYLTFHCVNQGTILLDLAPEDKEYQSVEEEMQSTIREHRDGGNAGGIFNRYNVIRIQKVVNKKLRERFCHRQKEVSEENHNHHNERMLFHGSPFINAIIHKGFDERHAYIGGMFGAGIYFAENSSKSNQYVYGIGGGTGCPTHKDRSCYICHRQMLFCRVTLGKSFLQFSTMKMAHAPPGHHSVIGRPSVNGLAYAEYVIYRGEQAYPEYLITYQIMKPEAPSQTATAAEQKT

[11] = Inhibition of Cytochrome P450 at 10 uM; format: ADME
[12] = Intrinsic clearance in rat liver microsomes; format: ADME, Microsome
[13] = AUC in rat at 3 mg/kg, po; format: ADME, organism-based; parameters: dose 3 mg/kg, route oral; details: plasma; outline: as §1
[14] = target: T4, Poly [ADP-ribose] polymerase 2 (Homo sapiens, UniProt Q9UGN5); test: Inhibition of PARP2
[15] = target: T1, Poly [ADP-ribose] polymerase 1; test: Inhibition of human PARP1 at 1 uM by scintillation proximity assay
[16] = target: T4, Poly [ADP-ribose] polymerase 2; test: Inhibition of PARP2 at 1 uM

T4 sequence (Q9UGN5 whole entry): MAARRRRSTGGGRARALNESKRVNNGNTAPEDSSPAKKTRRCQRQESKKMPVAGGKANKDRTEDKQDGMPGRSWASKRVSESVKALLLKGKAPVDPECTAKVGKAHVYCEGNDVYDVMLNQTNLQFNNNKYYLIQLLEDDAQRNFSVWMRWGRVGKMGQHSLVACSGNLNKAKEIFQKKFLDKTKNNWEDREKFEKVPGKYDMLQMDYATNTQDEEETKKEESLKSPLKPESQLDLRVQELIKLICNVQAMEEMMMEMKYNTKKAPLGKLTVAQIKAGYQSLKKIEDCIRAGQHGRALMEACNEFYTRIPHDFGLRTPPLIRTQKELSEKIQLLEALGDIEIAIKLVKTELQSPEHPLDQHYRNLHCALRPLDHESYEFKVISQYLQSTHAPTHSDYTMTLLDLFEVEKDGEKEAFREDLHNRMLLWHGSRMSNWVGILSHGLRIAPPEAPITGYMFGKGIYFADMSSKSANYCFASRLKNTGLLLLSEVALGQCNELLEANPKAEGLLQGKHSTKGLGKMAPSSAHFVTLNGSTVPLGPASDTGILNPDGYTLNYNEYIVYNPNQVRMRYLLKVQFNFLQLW
T1 sequence (P09874 whole entry): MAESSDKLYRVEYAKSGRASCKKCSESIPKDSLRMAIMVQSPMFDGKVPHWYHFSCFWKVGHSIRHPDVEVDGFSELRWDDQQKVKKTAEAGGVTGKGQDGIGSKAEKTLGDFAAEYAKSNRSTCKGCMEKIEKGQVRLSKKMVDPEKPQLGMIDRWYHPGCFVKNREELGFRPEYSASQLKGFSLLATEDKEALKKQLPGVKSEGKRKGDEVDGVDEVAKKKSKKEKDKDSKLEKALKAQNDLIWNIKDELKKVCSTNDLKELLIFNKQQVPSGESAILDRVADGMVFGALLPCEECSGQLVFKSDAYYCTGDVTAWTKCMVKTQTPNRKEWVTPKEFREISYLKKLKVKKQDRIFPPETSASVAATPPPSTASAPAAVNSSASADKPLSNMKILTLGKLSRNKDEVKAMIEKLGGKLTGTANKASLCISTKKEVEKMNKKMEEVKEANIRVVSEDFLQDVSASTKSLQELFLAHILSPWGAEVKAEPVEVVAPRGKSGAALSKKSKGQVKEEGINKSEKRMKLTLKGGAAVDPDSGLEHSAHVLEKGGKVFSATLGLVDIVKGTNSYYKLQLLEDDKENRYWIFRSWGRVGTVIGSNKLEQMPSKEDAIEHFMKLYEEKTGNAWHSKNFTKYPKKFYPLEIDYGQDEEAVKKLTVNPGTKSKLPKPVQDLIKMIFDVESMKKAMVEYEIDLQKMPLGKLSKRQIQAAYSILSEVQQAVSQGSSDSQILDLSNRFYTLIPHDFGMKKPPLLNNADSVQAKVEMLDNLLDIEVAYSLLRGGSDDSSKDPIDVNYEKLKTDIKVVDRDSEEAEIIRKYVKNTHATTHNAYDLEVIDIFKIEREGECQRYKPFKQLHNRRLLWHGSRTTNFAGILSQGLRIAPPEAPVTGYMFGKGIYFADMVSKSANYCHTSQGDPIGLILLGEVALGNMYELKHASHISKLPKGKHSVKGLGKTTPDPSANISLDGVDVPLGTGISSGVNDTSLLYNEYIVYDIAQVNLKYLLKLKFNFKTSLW
Chain of Voltage-gated inwardly rectifying potassium channel KCNH2 (Q12809 whole entry): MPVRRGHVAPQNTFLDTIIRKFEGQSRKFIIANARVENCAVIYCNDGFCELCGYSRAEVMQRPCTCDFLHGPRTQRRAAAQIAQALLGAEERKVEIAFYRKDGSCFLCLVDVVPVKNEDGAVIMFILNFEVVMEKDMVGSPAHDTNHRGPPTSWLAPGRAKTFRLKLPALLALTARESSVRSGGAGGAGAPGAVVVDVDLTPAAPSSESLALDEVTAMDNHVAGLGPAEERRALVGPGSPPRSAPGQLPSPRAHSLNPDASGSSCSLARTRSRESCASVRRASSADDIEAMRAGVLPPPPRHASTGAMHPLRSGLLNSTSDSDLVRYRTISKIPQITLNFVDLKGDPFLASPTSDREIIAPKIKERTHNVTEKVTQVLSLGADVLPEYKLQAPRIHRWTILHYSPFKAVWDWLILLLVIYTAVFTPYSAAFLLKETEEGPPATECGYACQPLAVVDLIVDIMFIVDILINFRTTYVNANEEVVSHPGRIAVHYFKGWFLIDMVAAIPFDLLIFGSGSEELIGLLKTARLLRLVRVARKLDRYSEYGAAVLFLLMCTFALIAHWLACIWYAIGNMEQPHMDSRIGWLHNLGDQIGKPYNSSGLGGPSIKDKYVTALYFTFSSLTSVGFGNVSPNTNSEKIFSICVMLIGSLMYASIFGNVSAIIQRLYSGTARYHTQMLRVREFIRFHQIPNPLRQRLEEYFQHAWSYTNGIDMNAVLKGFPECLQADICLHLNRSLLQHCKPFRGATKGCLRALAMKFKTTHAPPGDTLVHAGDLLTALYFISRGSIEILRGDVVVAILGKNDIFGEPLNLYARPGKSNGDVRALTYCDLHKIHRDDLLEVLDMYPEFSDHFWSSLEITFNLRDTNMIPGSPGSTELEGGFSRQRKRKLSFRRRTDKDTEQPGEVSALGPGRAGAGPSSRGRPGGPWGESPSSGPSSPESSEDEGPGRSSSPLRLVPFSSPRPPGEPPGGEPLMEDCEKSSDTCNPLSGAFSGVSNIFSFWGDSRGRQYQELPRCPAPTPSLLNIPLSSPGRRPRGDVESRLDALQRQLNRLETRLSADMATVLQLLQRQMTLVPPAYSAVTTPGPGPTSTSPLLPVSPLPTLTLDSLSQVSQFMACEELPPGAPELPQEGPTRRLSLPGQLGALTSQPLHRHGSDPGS
Chain of Protein mono-ADP-ribosyltransferase PARP4 (Q9UKK3 whole entry): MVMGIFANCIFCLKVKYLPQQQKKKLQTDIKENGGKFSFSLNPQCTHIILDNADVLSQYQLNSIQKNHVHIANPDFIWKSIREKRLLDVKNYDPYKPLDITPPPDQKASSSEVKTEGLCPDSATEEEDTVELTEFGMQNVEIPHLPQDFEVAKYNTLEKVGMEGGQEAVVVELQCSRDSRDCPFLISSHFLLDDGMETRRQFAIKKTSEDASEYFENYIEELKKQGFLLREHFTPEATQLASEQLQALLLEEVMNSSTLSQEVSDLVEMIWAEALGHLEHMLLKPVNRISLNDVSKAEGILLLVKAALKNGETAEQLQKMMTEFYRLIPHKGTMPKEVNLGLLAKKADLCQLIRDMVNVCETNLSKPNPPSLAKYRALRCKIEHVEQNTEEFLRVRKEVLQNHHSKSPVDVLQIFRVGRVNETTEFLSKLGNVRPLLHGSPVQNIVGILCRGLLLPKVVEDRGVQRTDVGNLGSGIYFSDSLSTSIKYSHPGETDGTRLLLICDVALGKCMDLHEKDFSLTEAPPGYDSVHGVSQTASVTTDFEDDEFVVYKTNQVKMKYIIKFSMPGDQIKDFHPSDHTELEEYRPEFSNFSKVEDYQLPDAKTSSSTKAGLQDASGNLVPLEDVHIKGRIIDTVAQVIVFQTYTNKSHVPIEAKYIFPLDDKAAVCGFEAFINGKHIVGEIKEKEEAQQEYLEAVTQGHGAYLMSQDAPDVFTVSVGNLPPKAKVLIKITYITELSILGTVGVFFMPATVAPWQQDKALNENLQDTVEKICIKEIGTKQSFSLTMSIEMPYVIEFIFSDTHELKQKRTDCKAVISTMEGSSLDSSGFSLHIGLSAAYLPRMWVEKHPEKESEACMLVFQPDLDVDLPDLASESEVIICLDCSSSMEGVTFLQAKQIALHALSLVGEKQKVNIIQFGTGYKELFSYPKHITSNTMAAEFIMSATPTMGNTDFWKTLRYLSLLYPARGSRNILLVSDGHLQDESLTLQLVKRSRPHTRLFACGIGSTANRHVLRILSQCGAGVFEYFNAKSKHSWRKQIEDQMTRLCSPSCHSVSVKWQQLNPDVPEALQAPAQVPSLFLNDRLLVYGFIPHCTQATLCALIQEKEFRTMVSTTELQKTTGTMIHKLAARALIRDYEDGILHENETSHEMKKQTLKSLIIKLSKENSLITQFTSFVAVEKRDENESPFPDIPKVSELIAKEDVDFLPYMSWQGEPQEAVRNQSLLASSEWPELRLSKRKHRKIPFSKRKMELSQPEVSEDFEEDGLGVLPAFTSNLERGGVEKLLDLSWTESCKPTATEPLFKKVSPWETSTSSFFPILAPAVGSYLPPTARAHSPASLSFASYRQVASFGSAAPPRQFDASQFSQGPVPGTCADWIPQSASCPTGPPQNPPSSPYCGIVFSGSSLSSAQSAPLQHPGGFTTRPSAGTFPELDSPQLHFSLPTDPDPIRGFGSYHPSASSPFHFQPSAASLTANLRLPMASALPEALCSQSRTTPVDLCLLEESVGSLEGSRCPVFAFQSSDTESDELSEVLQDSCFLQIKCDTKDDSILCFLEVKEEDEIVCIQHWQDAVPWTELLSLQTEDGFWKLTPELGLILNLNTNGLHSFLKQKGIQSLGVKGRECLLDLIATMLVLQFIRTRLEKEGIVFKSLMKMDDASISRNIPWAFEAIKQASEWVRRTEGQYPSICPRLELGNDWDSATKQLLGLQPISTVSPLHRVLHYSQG

| SMILES | EC50 [1] [µM] | IC50 [2] [µM] | other results |
| --- | --- | --- | --- |
| O=C1NCC2c3c(cccc31)CCN2C(=O)Cc1ccncc1 (stereo not drawn) | 4.6 | 0.01 | – |
| O=C(O)CCCC(=O)N1CCc2cccc3c2C1CNC3=O (stereo not drawn) | 5 | 0.015 | – |
| O=C1NCC2c3c(cccc31)CCN2C(=O)Cc1ccc(Br)cc1 (stereo not drawn) | 0.2 | 0.007 | – |
| CN1CCN(CC(=O)N2CCc3cccc4c3C2CNC4=O)CC1 (stereo not drawn) | 3.5 | 0.097 | – |
| O=C1NCC2c3c(cccc31)CCN2C(=O)CCn1cnc2ccccc21 (stereo not drawn) | 1.6 | 0.001 | – |
| O=C1NCC2c3c(cccc31)CCN2C(=O)c1cccc(C(=O)N2CCCNCC2)c1 (stereo not drawn) | – | 0.05 | – |
| CCN(CC)Cc1ccc(C(=O)N2CCc3cccc4c3C2CNC4=O)cc1 (stereo not drawn) | 0.31 | 0.013 | – |
| O=C1NCC2c3c(cccc31)CCN2C(=O)c1ccccc1Cl (stereo not drawn) | – | 0.035 | – |
| O=C1NCC2c3c(cccc31)CCN2C(=O)CN1CCC(c2ccccc2)CC1 (stereo not drawn) | 0.41 | 0.0005 | – |
| O=C1NCC2NCCc3cccc1c32 (stereo not drawn) | – | 0.14 | inhibition [3]: 11% |
| O=C1NCC2c3c(cccc31)CCN2C(=O)CCc1ccccc1 (stereo not drawn) | 0.35 | 0.004 | – |
| O=C1NCC2c3c(cccc31)CCN2C(=O)Cc1cccc(Cl)c1 (stereo not drawn) | 1.1 | 0.005 | – |
| O=C1NCC2c3c(cccc31)CCN2C(=O)Cc1cccnc1 (stereo not drawn) | 0.36 | 0.001 | IC50 [4]: 0.05 µM; Activity [5]: Not Active; Vd [6]: 3 L/kg; half-life [7]: 1.7 h; bioavailability [8]: 51%; IC50 [9]: 0.44 µM; IC50 [10]: 3.5 µM; Activity [11]: Not Active; microsomal CLint [12]: 3 µL/min/mg; AUC [13]: 2.3 µM·h; IC50 [14]: 0.001 µM |
| O=C1NCC2c3c(cccc31)CCN2C(=O)Cc1ccccn1 (stereo not drawn) | 0.23 | 0.013 | – |
| O=C1NCC2c3c(cccc31)CCN2C(=O)NCc1ccccc1 (stereo not drawn) | 0.69 | 0.012 | – |
| O=C1NCC2c3c(cccc31)CCN2C(=O)Cc1ccccc1Cl (stereo not drawn) | 0.9 | 0.016 | – |
| CN(C)C(=O)CCC(=O)N1CCc2cccc3c2C1CNC3=O (stereo not drawn) | 2.8 | 0.009 | – |
| Cn1cc(CCC(=O)N2CCc3cccc4c3C2CNC4=O)cn1 (stereo not drawn) | 0.42 | 0.014 | – |
| O=C1NCC2c3c(cccc31)CCN2C(=O)c1ccccc1 (stereo not drawn) | 0.84 | 0.004 | – |
| O=C1NCC2c3c(cccc31)CCN2C(=O)Cc1ccc(Cl)cc1 (stereo not drawn) | 0.65 | 0.005 | – |
| Cc1csc(CC(=O)N2CCc3cccc4c3C2CNC4=O)n1 (stereo not drawn) | 2.9 | 0.006 | – |
| O=C1NCC2c3c(cccc31)CCN2C(=O)c1cccc(Cl)c1 (stereo not drawn) | – | 0.037 | – |
| O=C1NCC2c3c(cccc31)CCN2C(=O)Nc1ccccc1 (stereo not drawn) | 1.1 | 0.011 | – |

| SMILES | EC50 [1] [µM] | IC50 [2] [µM] | other results |
| --- | --- | --- | --- |
| COc1cccc(CC(=O)N2CCc3cccc4c3C2CNC4=O)c1 (stereo not drawn) | 1.2 | 0.005 | – |
| O=C1NCC2c3c(cccc31)CCN2C(=O)CN1CCCCC1 (stereo not drawn) | 0.28 | 0.006 | microsomal CLint [12]: 18 µL/min/mg |
| O=C1NCC2c3c(cccc31)CCN2C(=O)CN1CCN(c2ccccc2)CC1 (stereo not drawn) | 0.44 | 0.011 | – |
| CC(=O)N1CCC[C@H]1C(=O)N1CCc2cccc3c2C1CNC3=O (stereo partly drawn) | 2.8 | 0.014 | – |
| O=C1NCC2c3c(cccc31)CCN2S(=O)(=O)Cc1ccccc1 (stereo not drawn) | 2.7 | 0.083 | – |
| O=C1NCC2c3c(cccc31)CCN2C(=O)C1CCNC1 (stereo not drawn) | 3.2 | 0.001 | – |
| N#Cc1ccc(CC(=O)N2CCc3cccc4c3C2CNC4=O)cc1 (stereo not drawn) | 0.2 | 0.009 | – |
| O=C1NCC2c3c(cccc31)CCN2C(=O)c1ccc(C(=O)N2CCCNCC2)cc1 (stereo not drawn) | – | 0.13 | – |
| O=C1NCC2c3c(cccc31)CCN2C(=O)C1CCCC1 (stereo not drawn) | 0.55 | 0.011 | – |
| O=C1CC2NCCc3cccc(c32)N1 (stereo not drawn) | – | – | inhibition [15]: inactive; inhibition [16]: inactive |
| O=C1NCC2c3c(cccc31)CCN2C(=O)OCc1ccccc1 (stereo not drawn) | 0.13 | 0.014 | – |
| O=C1NCC2c3c(cccc31)CCN2Cc1ccccc1 (stereo not drawn) | 5.2 | 0.19 | – |
| O=C1NCC2c3c(cccc31)CCN2C(=O)CCc1cnccn1 (stereo not drawn) | 0.33 | 0.006 | IC50 [4]: 0.07 µM; Activity [5]: Not Active; Vd [6]: 2 L/kg; half-life [7]: 1.2 h; IC50 [9]: 0.66 µM; IC50 [10]: 2 µM; Activity [11]: Not Active; microsomal CLint [12]: 24 µL/min/mg; IC50 [14]: 0.001 µM |
| O=C1NCC2c3c(cccc31)CCN2C(=O)[C@@H]1CCCN1 (stereo partly drawn) | 0.18 | 0.004 | – |
| O=C1NCC2c3c(cccc31)CCN2C(=O)Oc1ccccc1 (stereo not drawn) | 1.4 | 0.009 | – |
| O=C1NCC2c3c(cccc31)CCN2C(=O)C1CNC1 (stereo not drawn) | 0.66 | 0.001 | – |
| Cc1c(CC(=O)N2CCc3cccc4c3C2CNC4=O)sc2ccccc12 (stereo not drawn) | 1.3 | 0.013 | – |
| O=C1NCC2c3c(cccc31)CCN2C(=O)Cc1ccc(OCc2ccccc2)cc1 (stereo not drawn) | 0.58 | 0.016 | – |
| COc1ccc(CC(=O)N2CCc3cccc4c3C2CNC4=O)cc1 (stereo not drawn) | 0.16 | 0.006 | – |
| O=C1NCC2c3c(cccc31)CCN2C(=O)c1ccc(Cl)cc1 (stereo not drawn) | 0.26 | 0.007 | – |
| Nc1cccc2c1CCNC2=O | – | 0.0005 | – |
| COc1ccccc1CC(=O)N1CCc2cccc3c2C1CNC3=O (stereo not drawn) | 1.7 | 0.027 | – |
| O=C1NCC2c3c(cccc31)CCN2C(=O)Cc1ccccc1 (stereo not drawn) | 0.23 | 0.008 | – |
